Results reported in ChEMBL document CHEMBL1629527, “In vitro antifungal activities of bis(alkylpyridinium)alkane compounds against pathogenic yeasts and molds” (Antimicrob Agents Chemother, 2010).

Key:
Lichtheimia corymbifera = experiment: Antifungal activity against Absidia corymbifera 04-200170 after 24 to 72 hrs by broth microdilution method; type: functional
In short: (§1)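 Broth microdilution MIC per CLSI M27-A3 (yeasts) or M38-A2 (molds). RPMI 1640 with L-glutamine, without bicarbonate, buffered to pH 7.0 with 0.165 M MOPS. Final test range for the compounds was 0.175–87.5 μM. Incubation at 35°C with visual reading at 24–72 h. MIC was the lowest concentration giving 100% inhibition versus the growth control (azoles 50% or 100%, by organism). Each isolate was run in duplicate in two independent experiments.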

[1] = tested on: Cryptococcus gattii species complex; experiment: Antifungal activity against Cryptococcus gattii 05-200122 after 24 to 72 hrs by broth microdilution method; type: functional, Cryptococcus bacillisporus; in short: as §1
Rhizopus arrhizus [2] = experiment: Antifungal activity against Rhizopus oryzae 05-203111 after 24 to 72 hrs by broth microdilution method; type: functional
In short: (§2)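 Mold isolates subcultured on potato dextrose agar, then tested by CLSI M38-A2 broth microdilution in RPMI 1640 (L-glutamine, no bicarbonate) buffered to pH 7.0 with 0.165 M MOPS. Compounds were dissolved in water and tested at a final 0.175–87.5 μM. Plates were incubated at 35°C. MIC was read visually as the lowest concentration giving 100% inhibition versus the growth control. Each isolate was run in duplicate in two independent experiments.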

Candida albicans [3] = experiment: Antifungal activity against Candida albicans ATCC 10231 after 24 to 72 hrs by broth microdilution method; type: functional; in short: as §1
Cryptococcus neoformans [4] = experiment: Antifungal activity against Cryptococcus neoformans 05-202523 after 24 to 72 hrs by broth microdilution method; type: functional; in short: as §1
[5] = Antifungal activity against Exophiala jeanselmei 03-200268 after 48 to 72 hrs; type: functional
In short: (§3)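 CLSI M38-A2 broth microdilution for molds in RPMI 1640 with L-glutamine and no bicarbonate, buffered with 0.165 M MOPS to pH 7.0. Compounds were dissolved in water and tested at 0.175–87.5 μM final, 35°C, up to 7 days. MIC was read visually as 100% inhibition versus growth control. For MFC, clear wells were plated on SDA and the lowest concentration with no colonies taken. Each isolate was run in duplicate, two independent experiments.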

Aspergillus flavus [6] = experiment: Antifungal activity against Aspergillus flavus ATCC 204304 after 24 to 72 hrs by broth microdilution method; type: functional; in short: as §1
Lomentospora prolificans [7] = experiment: Antifungal activity against Scedosporium prolificans 05-203060 after 48 to 72 hrs; type: functional; in short: as §3
Rhizopus arrhizus [8] = experiment: Antifungal activity against Rhizopus oryzae 05-203111 after 48 to 72 hrs; type: functional
In short: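 After the broth microdilution MIC read, suspension from every well without visible growth was plated onto Sabouraud dextrose agar and incubated at 35°C, up to 7 days for molds. MFC was taken as the lowest drug concentration with no colonies.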

Candida parapsilosis [9] = experiment: Antifungal activity against Candida parapsilosis 04-202398 after 24 to 72 hrs by broth microdilution method; type: functional; conditions: Lodderomyces parapsilosis; in short: as §1
Nakaseomyces glabratus [10] = experiment: Antifungal activity against Candida glabrata 04-202345 after 24 to 72 hrs by broth microdilution method; type: functional; in short: as §1
Candida tropicalis [11] = experiment: Antifungal activity against Candida tropicalis 04-202361 after 24 to 72 hrs by broth microdilution method; type: functional; in short: as §1
Aspergillus terreus [12] = experiment: Antifungal activity against Aspergillus terreus 05-202844 after 24 to 72 hrs by broth microdilution method; type: functional; in short: as §1
Aspergillus fumigatus [13] = experiment: Antifungal activity against Aspergillus fumigatus 05-203114 after 24 to 72 hrs by broth microdilution method; type: functional; in short: as §1
Lomentospora prolificans [14] = experiment: Antifungal activity against Scedosporium prolificans 05-203060 after 24 to 72 hrs by broth microdilution method; type: functional; in short: as §2
Aspergillus terreus [15] = experiment: Antifungal activity against Aspergillus terreus 05-202844 after 48 to 72 hrs; type: functional
In short: (§4)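 MFC: after the MIC read, 30-μl aliquots from each well without visible growth were plated onto Sabouraud dextrose agar and incubated at 35°C. Reading was at 48–72 h for yeasts and up to 7 days for molds. MFC was the lowest concentration with no colonies.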

Scedosporium apiospermum = experiment: Antifungal activity against Scedosporium apiospermum 05-203100 after 24 to 72 hrs by broth microdilution method; type: functional; in short: as §2
Candida albicans [16] = experiment: Antifungal activity against Candida albicans ATCC 90028 after 24 to 72 hrs by broth microdilution method; type: functional; in short: as §1
Candida parapsilosis [17] = experiment: Antifungal activity against Candida parapsilosis ATCC 22019 after 24 to 72 hrs by broth microdilution method; type: functional; conditions: Lodderomyces parapsilosis; in short: as §1
Aspergillus flavus [18] = experiment: Antifungal activity against Aspergillus flavus 05-203758 after 24 to 72 hrs by broth microdilution method; type: functional; in short: as §1
Cryptococcus neoformans [19] = experiment: Antifungal activity against Cryptococcus neoformans ATCC 90112 after 24 to 72 hrs by broth microdilution method; type: functional; in short: as §1
[20] = Antifungal activity against Paecilomyces lilacinus 05-200601 after 24 to 72 hrs by broth microdilution method; type: functional; conditions: Purpureocillium lilacinum; in short: as §2
Pichia kudriavzevii [21] = experiment: Antifungal activity against Candida krusei ATCC 6258 after 24 to 72 hrs by broth microdilution method; type: functional; in short: as §1
Exophiala spinifera [22] = experiment: Antifungal activity against Exophiala spinifera 03-200803 after 48 to 72 hrs; type: functional; in short: as §3
Aspergillus fumigatus [23] = experiment: Antifungal activity against Aspergillus fumigatus ATCC 204305 after 24 to 72 hrs by broth microdilution method; type: functional; in short: as §1
Pichia kudriavzevii [24] = experiment: Antifungal activity against Candida krusei 04-202328 after 24 to 72 hrs by broth microdilution method; type: functional; in short: as §1
[25] = Antifungal activity against Exophiala jeanselmei 03-200268 after 24 to 72 hrs by broth microdilution method; type: functional; in short: as §1
Fusarium solani = experiment: Antifungal activity against Fusarium solani 04-203102 after 24 to 72 hrs by broth microdilution method; type: functional; in short: as §2
Candida parapsilosis [26] = experiment: Antifungal activity against Candida parapsilosis ATCC 22019 after 48 to 72 hrs; type: functional; conditions: Lodderomyces parapsilosis; in short: as §4
[27] = tested on: Cunninghamella bertholletiae; experiment: Antifungal activity against Cunninghamella bertholletiae 99-12187 after 24 to 72 hrs by broth microdilution method; type: functional; in short: as §1
Exophiala spinifera [28] = experiment: Antifungal activity against Exophiala spinifera 03-200803 after 24 to 72 hrs by broth microdilution method; type: functional; in short: as §2
Pichia kudriavzevii [29] = experiment: Antifungal activity against Candida krusei ATCC 9258 after 24 to 72 hrs by broth microdilution method; type: functional; in short: as §1
[30] = tested on: Meyerozyma guilliermondii; experiment: Antifungal activity against Candida guilliermondii after 24 to 72 hrs by broth microdilution method; type: functional; in short: as §1
[31] = tested on: Cryptococcus gattii species complex; experiment: Antifungal activity against Cryptococcus gattii after 24 to 72 hrs by broth microdilution method; type: functional, Cryptococcus bacillisporus; in short: as §1
Nakaseomyces glabratus [32] = experiment: Antifungal activity against Candida glabrata after 24 to 72 hrs by broth microdilution method; type: functional; in short: as §1
Candida parapsilosis [33] = experiment: Antifungal activity against Candida parapsilosis after 24 to 72 hrs by broth microdilution method; type: functional; conditions: Lodderomyces parapsilosis; in short: as §1
Clavispora lusitaniae = experiment: Antifungal activity against Candida lusitaniae after 24 to 72 hrs by broth microdilution method; type: functional; in short: as §1
Cryptococcus neoformans [34] = experiment: Antifungal activity against Cryptococcus neoformans after 24 to 72 hrs by broth microdilution method; type: functional; in short: as §1
Candida dubliniensis = experiment: Antifungal activity against Candida dubliniensis after 24 to 72 hrs by broth microdilution method; type: functional; in short: as §1
Candida albicans [35] = experiment: Antifungal activity against Candida albicans after 24 to 72 hrs by broth microdilution method; type: functional
In short: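 CLSI M27-A3 broth microdilution for yeasts in RPMI 1640 with L-glutamine and no bicarbonate, buffered with 0.165 M MOPS to pH 7.0. Compounds were dissolved in water and tested at 0.175–87.5 μM final, 35°C. MIC was read visually at 24–72 h as 100% inhibition versus growth control. For MFC, 30 μl from clear wells went onto SDA at 35°C for 48–72 h, reading the lowest concentration without colonies. Duplicates, two independent runs.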

Pichia kudriavzevii [36] = experiment: Antifungal activity against Candida krusei after 24 to 72 hrs by broth microdilution method; type: functional; in short: as §1
Candida tropicalis [37] = experiment: Antifungal activity against Candida tropicalis after 24 to 72 hrs by broth microdilution method; type: functional; in short: as §1

CCCCCc1cccc[n+]1CCCCCCCCCCCC[n+]1ccccc1CCCCC.[Cl-].[Cl-]
23.7 mg/L: MIC (Pichia kudriavzevii [21]) | MIC (Pichia kudriavzevii [24]) | MIC (Fusarium solani) | MIC (Pichia kudriavzevii [29])
47.3 mg/L: MIC (Cryptococcus neoformans [4]) | MIC (Candida parapsilosis [9]) | MIC [27]
1.48 mg/L: MIC [1] | MIC (Candida albicans [3]) | MIC (Lomentospora prolificans [14]) | MFC (Aspergillus terreus [15]) | MIC (Scedosporium apiospermum) | MIC (Candida albicans [16]) | MFC (Candida parapsilosis [26])
> 47.3 mg/L: MIC (Lichtheimia corymbifera) | MIC (Aspergillus flavus [6]) | MIC (Aspergillus fumigatus [13]) | MIC (Aspergillus flavus [18]) | MIC [20] | MIC (Aspergillus fumigatus [23])
5.9 mg/L: MFC (Lomentospora prolificans [7]) | MFC (Rhizopus arrhizus [8]) | MIC (Cryptococcus neoformans [19])
2.96 mg/L: MIC (Rhizopus arrhizus [2]) | MFC [5]
0.74 mg/L: MIC (Candida tropicalis [11]) | MIC (Aspergillus terreus [12]) | MIC (Candida parapsilosis [17]) | MFC (Exophiala spinifera [22]) | MIC [25]
0.37 mg/L: MIC (Nakaseomyces glabratus [10]) | MIC (Exophiala spinifera [28])

C[C@@H]1[C@H](O)[C@@H](C)/C=C/C=C/C=C/C=C/C=C/C=C/C=C/[C@H](O[C@@H]2O[C@H](C)[C@@H](O)[C@H](N)[C@@H]2O)C[C@@H]2O[C@](O)(C[C@@H](O)C[C@@H](O)[C@H](O)CC[C@@H](O)C[C@@H](O)CC(=O)O[C@H]1C)C[C@H](O)[C@H]2C(=O)O [AMPHOTERICIN B]
0.19 mg/L: MIC [31] | MIC (Cryptococcus neoformans [34])
0.18 mg/L: MIC (Nakaseomyces glabratus [32])
0.25 mg/L: MIC90 [30] | MIC50 [31] | MIC90 [31] | MIC90 (Nakaseomyces glabratus [32]) | MIC50 (Candida parapsilosis [33]) | MIC90 (Clavispora lusitaniae) | MIC50 (Cryptococcus neoformans [34]) | MIC50 (Candida albicans [35]) | MIC50 (Pichia kudriavzevii [36]) | MIC50 (Candida tropicalis [37])
0.28 mg/L: MIC (Candida parapsilosis [33])
0.12 mg/L: MIC (Clavispora lusitaniae)
0.2 mg/L: MIC (Candida albicans [35])
0.15 mg/L: MIC [30]
0.125 mg/L: MIC50 [30] | MIC50 (Nakaseomyces glabratus [32]) | MIC50 (Clavispora lusitaniae) | MIC50 (Candida dubliniensis) | MIC90 (Candida dubliniensis)
0.22 mg/L: MIC (Pichia kudriavzevii [36]) | MIC (Candida tropicalis [37])
0.1 mg/L: MIC (Candida dubliniensis)
0.5 mg/L: MIC90 (Candida parapsilosis [33]) | MIC90 (Cryptococcus neoformans [34]) | MIC90 (Candida albicans [35]) | MIC90 (Pichia kudriavzevii [36]) | MIC90 (Candida tropicalis [37])
